CR mimetic SO: lowers age-related superoxide in aged yeast cells; S. cerevisiae aged cells, superoxide DHE fluorescence; hits give low values; superoxide response (% of plate mean), % at 10 µM; hit rate 0.18% among 330,000; AID 2690;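 active = superoxide response under a set limit, about three screen SD below normal, cut at about 65% in these data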;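 also: yeast aged for seven days with compound at 30 °C before DHE staining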
Lipid droplet: hepatic lipid droplet formation modulation; hit rate 0.4% among 240,000; AID 1656; inhibition, % at 6.5 µM; AML12 mouse hepatocytes, oleate lipid droplets, BODIPY imaging;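 active = lipid droplet intensity inhibited by at least 50%, with more than 500 cells counted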
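Assay system: AML12 mouse liver cells | Compound dosing: One dose, 6.5 µM compound | Read-out basis: Droplet intensity reduction, % inhibition | Measured by: Fluorescence imaging, 20x objective, two fields per well | Schedule: Overnight treatment with compound plus oleate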
SR-BI DiI inh: inhibitors of mouse SR-BI mediated HDL lipid uptake. Q61009. ldlA[mSR-BI] CHO cells, DiI-HDL uptake fluorescence, 3 h. inhibition, % at 12.5 µM. hit rate 0.96% among 320,000;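 active = mean replicate inhibition of at least 70% and a set share of replicates each scoring 70 or more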
SMARCA2 activ: activators of SMARCA2 function | AID 652017 | hit rate 1% among 370,000 | activation, % at 9.1 µM | MG213 cells, MMTV-luciferase reporter, dexamethasone, overnight; in the data active = activation above about 7.8%
AHR act: activates the human aryl hydrocarbon receptor. AHR-responsive luciferase reporter cells, luminescence. hit rate 2.5% among 320,000. activation, % at 5 µM; in the data active = activation above about 47%
Target sequence (P35869 whole entry, looked up): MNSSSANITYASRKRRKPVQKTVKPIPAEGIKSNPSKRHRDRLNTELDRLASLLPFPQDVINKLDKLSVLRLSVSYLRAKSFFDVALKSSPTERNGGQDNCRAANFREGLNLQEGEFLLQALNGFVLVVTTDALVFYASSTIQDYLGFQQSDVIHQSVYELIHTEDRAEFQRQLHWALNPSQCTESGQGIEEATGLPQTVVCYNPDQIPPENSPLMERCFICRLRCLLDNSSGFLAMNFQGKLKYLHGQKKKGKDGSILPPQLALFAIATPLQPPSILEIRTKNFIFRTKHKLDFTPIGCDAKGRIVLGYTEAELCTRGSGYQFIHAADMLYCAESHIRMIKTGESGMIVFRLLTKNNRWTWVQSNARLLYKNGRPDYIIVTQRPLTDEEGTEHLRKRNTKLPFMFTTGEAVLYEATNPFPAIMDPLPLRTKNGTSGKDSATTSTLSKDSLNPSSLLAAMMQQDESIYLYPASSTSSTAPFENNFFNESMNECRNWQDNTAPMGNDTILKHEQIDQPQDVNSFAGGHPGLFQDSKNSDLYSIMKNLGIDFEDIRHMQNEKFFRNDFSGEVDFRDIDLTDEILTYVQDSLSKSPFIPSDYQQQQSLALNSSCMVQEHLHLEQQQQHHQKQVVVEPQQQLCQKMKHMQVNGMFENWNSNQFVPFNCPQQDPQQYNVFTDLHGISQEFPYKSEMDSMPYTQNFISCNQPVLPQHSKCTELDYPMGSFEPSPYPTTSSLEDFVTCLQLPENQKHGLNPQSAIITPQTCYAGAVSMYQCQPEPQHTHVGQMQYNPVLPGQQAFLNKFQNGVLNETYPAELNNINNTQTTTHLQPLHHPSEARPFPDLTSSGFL
SR-BI DiI-HDL act: activators of SR-BI mediated HDL lipid uptake. CHO ldlA[mSR-BI] cells, DiI-HDL uptake fluorescence, 3 h; 100 = double the neutral-control signal. activation, % at 12.5 µM. hit rate 0.096% among 320,000;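 active = mean replicate activation of at least 60% and every replicate at or above 60%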
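Material: SR-BI-overexpressing, LDLR-lacking CHO cells; schedule: compound exposure 3 h, 37 °C; reagent: DiI-labelled HDL at 10 µg/mL final; technique: bottom-read fluorescence, 550/595 nm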
A number is an active result; – = inactive; ? = inconclusive; · = no result shown. Shown are actives, neighbours in structure and some others; about 4.3% of the full set was active somewhere.

SMILES | CR mimetic SO | Lipid droplet | SR-BI DiI inh | SMARCA2 activ | AHR act | SR-BI DiI-HDL act
COc1ccc(-c2coc3cc(O)ccc3c2=O)cc1OC | – | · | – | – | – | –
Cc1[nH]c(C)c(S(=O)(=O)N2CCN(c3cccc(Cl)c3)CC2)c1C(=O)N1CCCC1 | – | – | – | – | 49.5 | –
CC(=O)N(C)C[C@@H]1OCc2ccccc2-c2c(n(C)c3ccccc23)C(=O)N([C@@H](C)CO)C[C@@H]1C | · | · | · | – | · | ·
COc1ccc(-c2nc(-c3ccccn3)no2)cc1 | – | – | – | – | – | –
O=C(N/N=C/c1c[nH]c2ccccc12)c1ccn(Cc2ccc(Cl)cc2Cl)n1 | – | · | – | – | 50 | –
CCC(=O)Nc1cc(=O)[nH]c2nc(-c3ccc(Cl)cc3)nn12 | – | · | · | – | 74.1 | ·
O=C(Nc1c(C(=O)c2ccccc2)oc2ccccc12)c1cc(-c2ccccc2O)n[nH]1 | – | – | 74.2 | – | 67.9 | –
COc1ccccc1S(=O)(=O)Cc1ccc(C(=O)N2CCN(c3ccccn3)CC2)o1 | – | – | – | · | 66 | –
CCCCN(C(=O)NC(=O)Nc1cc(C)ccc1C)S(C)(=O)=O | – | · | – | – | – | –
CC[C@H]1C=C[C@@H](C(=O)NS(=O)(=O)c2ccc(C)cc2)N(C(C)=O)C1 | · | · | · | – | · | ·
O=C(Nc1nc2ccccc2s1)c1cc(-c2ccco2)nc2ccccc12 | – | – | – | – | 55.6 | –
CCCCOCCCNC(=O)C[C@H]1C[C@@]2(C(=O)OCC)CCCC3=C2N(CCC3)C1=O | · | · | · | – | · | ·
CCC(C)NC(=O)CSc1nnc(-c2cc(-c3ccc(C)cc3)nc3ccccc23)n1N (configuration not stated) | – | – | 86.5 | – | – | –
CCOc1cccc(-c2nnc3n2N=C(c2ccc(OC)cc2)CS3)c1 | · | · | · | – | · | ·
COc1ccc(-c2cscc2N)cc1 | · | · | · | – | · | ·
NC(=O)CSc1nnc(-c2ccc(O)cc2)n1Cc1ccco1 | – | – | – | – | – | –
COc1cc2c(c(OC)c1OC)C1(CCCCC1)CC2NCC=C(C)C (configuration not stated) | · | · | · | – | · | ·
N#Cc1c(NCc2ccccc2)ccnc1NCc1cccnc1 | – | – | – | – | – | –
CCC(C)(C)C1CCC(=NNC(=S)Nc2cccnc2)CC1 (configuration not stated) | – | – | – | – | 69.2 | –
CCCCCc1cc(=O)oc2c(C(CCN3CCCCC3)c3cc(OC)c(OC)c(OC)c3)c(OC)cc(OC)c12 (configuration not stated) | – | – | – | – | – | 62.0
CC1CCC(=C(C#N)c2nc(-c3cc4ccccc4oc3=O)cs2)CC1 (configuration not stated) | – | – | 76.1 | · | – | –
Fc1ccc(C2=Nn3c(nnc3-c3n[nH]c4c3CCC4)SC2)cc1 | – | · | – | – | 54 | –
CCn1ncc(Br)c1C(=O)Nc1ccc(C(C)C)cc1 | – | – | – | – | 77 | –
CCOC(=O)c1c(NC(=O)COC(=O)Cn2cnc3ccccc32)sc2c1CCC(C)C2 (configuration not stated) | – | – | – | – | – | –
CCCCN(C(=O)NC(=O)Nc1ccccc1OC)S(C)(=O)=O | – | · | – | – | 58.1 | –
SMILES | CR mimetic SO | Lipid droplet | SR-BI DiI inh | SMARCA2 activ | AHR act | SR-BI DiI-HDL act
Cc1ccc(-c2cc(C(=O)N/N=C/c3c(C)nn(-c4ccccc4)c3C)[nH]n2)cc1 | · | ? | 77.8 | – | · | –
CC(C)n1ncc2c(C(=O)Nc3cccc(C#N)c3)cc(C3CC3)nc21 | – | · | 75.3 | – | – | –
Cc1ccc(NC(=O)CN(C)C(=O)/C=C/c2cccc(F)c2)cc1 | – | – | – | – | – | –
COc1ccc(C(=O)/C=C2\Sc3ccccc3N2C)cc1 | – | – | – | – | 50 | –
Cc1cc(C)n(-c2nc(C)nc3c2cnn3-c2ccccc2)n1 | – | – | – | – | 49 | –
CCCC(=O)Nc1nc(-c2ccccc2)ns1 | – | – | – | – | 70 | –
COc1ccccc1C(=O)COC(=O)c1cc([N+](=O)[O-])ccc1N1CCOCC1 | – | · | 85 | – | – | –
O=C(Nc1cccc(-c2nn[nH]n2)c1)c1cccs1 | – | – | – | – | – | –
c1ccc(-c2nc3ccccn3c2NCc2ccc3c(c2)OCO3)cc1 | – | · | – | – | 69.7 | –
CC(C)NC(=O)C1c2ccccc2Oc2ccccc21 | – | – | – | – | – | –
COc1ccc(-n2c(CSc3ccc(Cl)cc3)n[nH]c2=S)cc1 | · | · | · | – | · | ·
O=C(C(=O)N1CCC(CNS(=O)(=O)c2cccc(C(F)(F)F)c2)CC1)c1cc2ccccc2o1 | · | · | · | – | · | ·
COC(=O)COc1c(/C=C\c2nc(O)c([N+](=O)[O-])c(=O)[nH]2)cccc1OC | – | – | 75 | – | – | –
Clc1nccnc1N/N=C/c1ccc(Br)cc1 | – | – | – | – | 63 | –
COCc1cc(N2CCN(C(=O)OC(C)(C)C)C[C@H]2C)ccc1N1CCN(Cc2ccccc2)[C@H](C)C1 | · | · | · | – | · | ·
O=C(CSCc1c(Cl)cccc1Cl)Nc1ccc2c(c1)OCO2 | – | · | – | – | 47 | –
COc1ccc(N2CCN(CCNS(=O)(=O)c3c(C(C)C)cc(C(C)C)cc3C(C)C)CC2)cc1 | · | · | · | – | · | ·
O=C(NCc1ccc(C(=O)N2CCCC2)cc1)c1cccc(Br)c1 | · | · | · | – | · | ·
COC(=O)[C@]12C[C@H](CC(=O)NCCC(C)C)C(=O)N(CCc3ccc(OC)c(OC)c3)C1=C[C@H](C(C)C)O[C@@H]2C1CC1 | · | · | · | – | · | ·
COc1ccc(NC(=O)c2nc3ccccc3s2)cc1 | – | – | – | – | – | –
C/C(=N\NC(=O)OC(C)(C)C)c1ccc(-n2ccnc2)cc1 | – | – | – | – | 68 | –
Cc1ccc(NC(=O)c2sc(N)nc2C)cc1 | – | – | – | – | 61 | –
CCCCN=C(N)NC(=O)c1ccccc1 | · | · | · | – | · | ·
CC(=O)C1=C(C)N(Cc2ccc(Br)cc2)C(=S)NC1c1ccc(F)cc1 (configuration not stated) | · | · | · | – | · | ·
CCCCCC(=O)NC1CCCCN(Cc2cccc(Cl)c2)C1=O (configuration not stated) | · | · | · | – | · | ·
O=C(Nc1cccc(F)c1)c1ccc(-c2ccccc2Cl)o1 | – | – | – | · | 49.9 | –
CCOC(=O)C1=C(C)NC(=S)NC1c1ccc(OCC(=O)N2CCCCC2)cc1 (configuration not stated) | – | – | 73 | – | – | –
COCCNC(=S)N(C)[C@H]1C[C@H]2c3[nH]c4c(-c5ccccc5)cccc4c3CCN2C[C@H]1[C@H](C)O | · | · | · | – | · | ·
O=C(Nc1nccc(-c2cccs2)n1)c1cccs1 | – | · | – | – | 48 | –
